pIC50: −log10 of the molar value. Calls of active or inactive are those of the source. The rule behind the calls is not given here.
What was measured:
Dipeptidyl peptidase 1 [1] = target: T1, Dipeptidyl peptidase 1 (Homo sapiens, UniProt P53634); experiment: Inhibition of CatL-activated recombinant human C-terminal His10-tagged cathepsin C (25 to 463 residues) expressed in mouse myeloma cells using Gly-Phe-AFC as substrate preincubated for 3 hrs followed by substrate addition and measured after 60 mins; format: cell-free
How it was run: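 Activated rhCatC was diluted to 4.4 nM in 25 mM MES, 50 mM NaCl, 5 mM DTT, 0.01% Triton X-100, pH 6.0. It was preincubated with compound (added in 10% DMSO) for 3 h at RT. Gly-Phe-AFC was then added to 100 μM final and read as fluorescence after 60 min. IC50 came from a sigmoidal nonlinear fit; values are means of at least two experiments.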

Dipeptidyl peptidase 1 [2] = target: T1, Dipeptidyl peptidase 1; experiment: Inhibition of cathepsin C in human U937 cells using H-Gly-Phe-AFC as substrate preincubated for 4 hrs followed by substrate addition and measured after 60 mins; format: cell-based
How it was run: (§1)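 THP1 or U937 cells, grown in RPMI 1640 with 10% FBS, were seeded at 1.0 × 10^6/mL. They were preincubated with threefold serial dilutions of compound for 4 h at 37 °C. H-Gly-Phe-AFC was then added from a 100 μM solution and fluorescence was read after 60 min at 37 °C. Values are means of at least two experiments.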

[3] = Intrinsic clearance in rat liver microsomes assessed per mg protein measured after 60 mins in presence of NADPH by LC-MS/MS analysis; format: ADME, Microsome; details: read-out: CLH
[4] = Intrinsic clearance in mouse liver microsomes assessed per mg protein measured after 60 mins in presence of NADPH by LC-MS/MS analysis; format: ADME, Microsome; details: read-out: CLH
Dipeptidyl peptidase 1 [5] = target: T1, Dipeptidyl peptidase 1; experiment: Inhibition of cathepsin C in human THP1 cells using H-Gly-Phe-AFC as substrate preincubated for 4 hrs followed by substrate addition and measured after 60 mins; format: cell-based; how it was run: as §1
[6] = Intrinsic clearance in human liver microsomes assessed per mg protein measured after 60 mins in presence of NADPH by LC-MS/MS analysis; format: ADME, Microsome; details: read-out: CLH
[7] = target: Epidermal growth factor receptor (Homo sapiens, UniProt P00533); experiment: Inhibition of EGFR (unknown origin) up to 10 uM using biotin-labelled peptide as substrate preincubated for 2 hrs followed by substrate addition and measured after 30 mins by HTRF FRET assay
How it was run: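 EGFR WT was used at 0.1 nM final in 50 mM HEPES pH 7.0, 0.02% NaN3, 0.01% BSA, 0.1 mM orthovanadate, 10 mM MgCl2, 2.5 mM DTT, 6.25 nM SEB. It was preincubated with compound for 2 h. Biotin-peptide (1.4 μM) and ATP (20 μM) were then added for 30 min at RT. Read-out was HTRF/TR-FRET (Ex 320, Em 615/665 nm) with a sigmoidal curve fit.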

Cytochrome P450 2C19 = Cytochrome P450 2C19 (Homo sapiens, UniProt P33261); experiment: Inhibition of CYP2C19 (unknown origin); format: ADME
How it was run: (§2)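 Tested against recombinant human cytochrome P450 isoforms 1A2, 2D6, 3A4, 2C9 and 2C19.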

Cathepsin S = Cathepsin S (Homo sapiens, UniProt P25774); experiment: Inhibition of recombinant human C-terminal polyhistidine-tagged cathepsin S (Met1 to Ile331 residues) expressed in HEK293 cells using MCA-Arg-Pro-Lys-Pro-Val-Glu-NVAL-Trp-Arg-Lys(DNP)-NH2 as substrate preincubated for 30 mins followed by substrate addition and measured after 30 mins
How it was run: (§3)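 Recombinant human cathepsin was preincubated with compound for 30 min at RT, then reacted with substrate for 30 min. CatB and CatL were read with Z-Leu-Arg-AMC (Ex 380/Em 460 nm). CatS was read with MCA-Arg-Pro-Lys-Pro-Val-Glu-Nva-Trp-Arg-Lys(DNP)-NH2 (Ex 320/Em 405 nm). E-64 served as inhibitor control.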

Cytochrome P450 1A2 = target: T2, Cytochrome P450 1A2 (Homo sapiens, UniProt P05177); experiment: Inhibition of CYP1A2 (unknown origin); format: ADME; how it was run: as §2
T2 sequence (P05177 whole entry): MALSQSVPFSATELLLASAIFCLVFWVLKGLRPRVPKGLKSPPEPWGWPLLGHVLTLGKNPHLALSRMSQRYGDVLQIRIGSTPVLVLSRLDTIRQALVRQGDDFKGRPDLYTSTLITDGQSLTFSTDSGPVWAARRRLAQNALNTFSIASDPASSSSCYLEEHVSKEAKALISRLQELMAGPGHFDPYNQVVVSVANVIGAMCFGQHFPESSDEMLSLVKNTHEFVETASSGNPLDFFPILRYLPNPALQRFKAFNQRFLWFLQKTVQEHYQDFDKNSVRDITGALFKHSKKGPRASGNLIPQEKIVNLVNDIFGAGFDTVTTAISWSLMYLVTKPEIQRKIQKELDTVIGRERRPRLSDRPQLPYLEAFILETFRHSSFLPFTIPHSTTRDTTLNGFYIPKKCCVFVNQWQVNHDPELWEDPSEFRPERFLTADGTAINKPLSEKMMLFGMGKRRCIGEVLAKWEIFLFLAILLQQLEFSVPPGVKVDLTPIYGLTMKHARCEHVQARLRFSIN

Cytochrome P450 2D6 = Cytochrome P450 2D6 (Homo sapiens, UniProt P10635); experiment: Inhibition of CYP2D6 (unknown origin); format: ADME; how it was run: as §2
Cytochrome P450 3A4 = Cytochrome P450 3A4 (Homo sapiens, UniProt P08684); experiment: Inhibition of CYP3A4 (unknown origin); format: ADME; how it was run: as §2
Cytochrome P450 2C9 = Cytochrome P450 2C9 (Homo sapiens, UniProt P11712); experiment: Inhibition of CYP2C9 (unknown origin); format: ADME; how it was run: as §2
Procathepsin L = Procathepsin L (Homo sapiens, UniProt P07711); experiment: Inhibition of recombinant human C-terminal His6-tagged cathepsin L (Glu113 to Val333 and Ala114 to Val333 residues) expressed in mouse myeloma cells using Z-Leu-Arg-AMC as substrate preincubated for 30 mins followed by substrate addition and measured after 30 mins; how it was run: as §3
Cathepsin B = Cathepsin B (Homo sapiens, UniProt P07858); experiment: Inhibition of recombinant human C-terminal polyhistidine-tagged cathepsin B (Arg18 to Ile339 residues) expressed in HEK293 cells using Z-Leu-Arg-AMC as substrate preincubated for 30 mins followed by substrate addition and measured after 30 mins; how it was run: as §3

SMILES	pIC50 (Dipeptidyl peptidase 1 [1])	pIC50 (Dipeptidyl peptidase 1 [2])	pIC50 (Dipeptidyl peptidase 1 [5])	further results
C=CC(=O)Nc1cc(Oc2nc(Nc3ccc(N4CCC(N(C)C)CC4)cn3)ccc2N2CCCCC2)ccc1C	6.51			
C=CC(=O)Nc1cc(Oc2nc(Nc3ccc(N4CCN(C)CC4)cc3OC)ccc2N2CCCCC2)ccc1C(F)(F)F	8.64	8.62	8.74	microsomal CLint [3]: 15.1 µL/min/mg; microsomal CLint [4]: 15.4 µL/min/mg; microsomal CLint [6]: 5.2 µL/min/mg
C=CC(=O)Nc1cccc(Oc2nc(Nc3ccc(N4CCN(C)CC4)cc3OC)ccc2N2CCCC2)c1	6.76			
C=CC(=O)Nc1cccc(Oc2cccc(Nc3ccc(N4CCN(C)CC4)cc3OC)n2)c1	6.11			
C=CC(=O)Nc1cc(Oc2nc(Nc3ccc(N4CCN(C)CC4)cc3OC)ccc2N2CCCC(O)C2)ccc1C (racemic)	7.47	8.13	8.31	microsomal CLint [3]: 9 µL/min/mg; microsomal CLint [4]: 6 µL/min/mg; microsomal CLint [6]: 4.9 µL/min/mg; inhibition [7]: inactive
C=CC(=O)Nc1cccc(Oc2nc(Nc3ccc(N4CCN(C)CC4)cc3OC)ccc2N2CCCCCC2)c1	6.57			
C=CC(=O)Nc1cc(Oc2nc(Nc3ccc(N4CCN(C)CC4)cc3OC)ccc2N2CCCC2)ccc1C	7.36	7.39	7.91	pIC50 (Cytochrome P450 2C19): 5.00; pIC50 (Cathepsin S): < 5.00; pIC50 (Cytochrome P450 1A2): 5.06; pIC50 (Cytochrome P450 2D6): < 5.00; microsomal CLint [3]: 23.1 µL/min/mg; microsomal CLint [4]: 26.7 µL/min/mg; pIC50 (Cytochrome P450 3A4): < 5.00; pIC50 (Cytochrome P450 2C9): < 5.00; pIC50 (Procathepsin L): 5.00 to 5.52; pIC50 (Cathepsin B): 5.00 to 5.52; microsomal CLint [6]: 4.3 µL/min/mg; inhibition [7]: inactive
C=CC(=O)Nc1cc(Oc2nc(Nc3ccc(N4CCN(C)CC4)cc3OC)ccc2N2CCC(O)C2)ccc1C (racemic)	7.49	7.31	7.55	
C=CC(=O)Nc1cccc(Oc2nc(Nc3ccc(N4CCN(CC5CCCC5)CC4)cc3)ccc2Cl)c1	< 5.00			
C=CC(=O)Nc1cccc(Oc2nc(Nc3ccc(N4CCN(C)CC4)cc3OC)ccc2C(F)(F)F)c1	5.79			
C=CC(=O)Nc1cccc(Oc2nc(Nc3cccc(CN)c3)ccc2Cl)c1	5.67			
C=CC(=O)Nc1cc(Oc2nc(Nc3ccc(N4CCN(C(C)=O)CC4)cc3OC)ccc2N2CCCCC2)ccc1C	6.87			
C=CC(=O)Nc1cccc(Oc2nc(Nc3ccc(N4CCN(C)CC4)cc3OC)ccc2N(C)C)c1	5.82			
C=CC(=O)Nc1cc(Oc2nc(Nc3ccc(N4CCN(C)CC4)cc3OC)ccc2N2CCN(C)CC2)ccc1C	7.33	8.33	8.55	microsomal CLint [3]: 2 µL/min/mg; microsomal CLint [4]: 3 µL/min/mg; microsomal CLint [6]: 3.7 µL/min/mg
C=CC(=O)Nc1cc(Oc2nc(Nc3ccc(N4CCN(C)CC4)cc3OC)ccc2N2CCCC2)ccc1C(F)(F)F	8.40	7.94	8.17	microsomal CLint [3]: 11 µL/min/mg; microsomal CLint [4]: 866 µL/min/mg; microsomal CLint [6]: 3.9 µL/min/mg; inhibition [7]: inactive
C=CC(=O)Nc1cccc(Oc2nc(Nc3ccc(N4CCN(C)CC4)cc3OC)ccc2N2CCCC2)c1C	< 5.00			
C=CC(=O)Nc1cccc(Oc2nc(Nc3ccc(CCN)cc3)ccc2Cl)c1	5.69			
C=CC(=O)Nc1cc(Oc2nc(Nc3ccc(N4CCN(C)CC4)cc3OC)ccc2-c2ccccc2)ccc1C	6.81			inhibition [7]: inactive

Source: ChEMBL document CHEMBL4396895, “Identification and Optimization of Novel Cathepsin C Inhibitors Derived from EGFR Inhibitors” (J Med Chem, 2019)
